An excerpt weighted towards active compounds, which were near 2.7% of everything screened.
IMP-1 inh-1 – inhibitors of Pseudomonas aeruginosa IMP-1 metallo-beta-lactamase; purified IMP-1, nitrocefin hydrolysis, epi-absorbance fluorescence; inhibition, % at 5.6 µM; 0.45% of 290,000 active; AID 1556;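 active means inhibition above the mean plus 3 SD of all compounds in the same screening run, cut at about 4.5% in these data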;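 further: 0% = IMP-1 with DMSO and 100% = DMSO wells lacking enzyme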
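assay system = purified recombinant IMP-1 metallo-beta-lactamase enzyme | schedule = 15 min preincubation plus 25 min reaction at 25 °C | signal = Epi-absorbance fluorescence, 480 nm excitation, 530 nm emission | read-out basis = percent inhibition from optical density relative to buffer-blank wells | controls = IMP-1 with DMSO as 0%, enzyme-free DMSO as 100%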
PfM18AAP inh-1 – blocks P. falciparum M18 aspartyl aminopeptidase; recombinant PfM18AAP, H-Glu-NHMec fluorogenic cleavage; inhibition, % at 7.35 µM; 1.2% of 290,000 active;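 active means inhibition above the campaign mean inhibition over all tested compounds plus 3 SD, cut at about 28% in these data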;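 further: 0% = plate median of test compound wells and 100% = 2 mM ZnCl2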
VIM-2 inhibitor – inhibitors of Pseudomonas aeruginosa VIM-2 metallo-beta-lactamase; purified VIM-2, nitrocefin hydrolysis, epi-absorbance fluorescence; inhibition, % at 5.6 µM; 0.89% of 290,000 active;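 active means inhibition above the mean of all tested compounds plus 3 SD, cutoff set per screening run, cut at about 7.5% in these data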;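 further: red hydrolysis product quenches plate fluorescence so inhibitors raise well fluorescence; 0% = enzyme with DMSO and 100% = DMSO without enzyme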
CTSL1 counter-1 – cathepsin L1 inhibition, PFM18AAP counter-screen; recombinant F. hepatica cathepsin L1, Z-Leu-Arg-MCA fluorescence; inhibition, % at 5.96 µM; 0.49% of 300,000 active; AID 1906;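 active means inhibition above the mean of all tested compounds plus 3 SD, set per screening campaign, cut at about 17% in these data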;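 further: 0% = plate median of test compound wells and 100% = 1 µM Z-Phe-Ala-diazomethylketone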
IMP-1 inh-2 – selectivity counter-screen for VIM-2 inhibitors: IMP-1 metallo-beta-lactamase inhibitors | shares compounds with VIM-2 inhibitor | purified IMP-1, nitrocefin hydrolysis, epi-absorbance fluorescence | inhibition, % at 5.6 µM | 1,300 tested, under 10 active | AID 1856; call rule not given here;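 further: 0% = enzyme with vehicle and 100% = vehicle without enzyme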
VIM-2 FRET inh – inhibits VIM-2 in FRET assay to exclude epi-absorbance artifacts; AID 1857; shares compounds with VIM-2 inhibitor; inhibition, % at 5.6 µM; purified VIM-2, CCF2 FRET substrate hydrolysis; 23% of 1,300 active;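 active means inhibition above the mean of all tested compounds plus 3 SD, cut at about 19% in these data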;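 further: 0% = VIM-2 plus DMSO and 100% = no enzyme wells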
TEM-1 counter-1 – selectivity counter-screen for VIM-2 inhibitors: E. coli TEM-1 inhibitors; shares compounds with VIM-2 inhibitor; inhibition, % at 5.6 µM; AID 1866; 3% of 1,300 active; Purified TEM-1, nitrocefin hydrolysis, epi-absorbance fluorescence;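 active means inhibition above that campaign's mean inhibition plus 3 SD, cut at about 0.46% in these data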;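 further: 0% = TEM-1 with DMSO and 100% = TEM-1 with 100 µM potassium clavulanate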
Target sequence (P62593 whole entry, looked up): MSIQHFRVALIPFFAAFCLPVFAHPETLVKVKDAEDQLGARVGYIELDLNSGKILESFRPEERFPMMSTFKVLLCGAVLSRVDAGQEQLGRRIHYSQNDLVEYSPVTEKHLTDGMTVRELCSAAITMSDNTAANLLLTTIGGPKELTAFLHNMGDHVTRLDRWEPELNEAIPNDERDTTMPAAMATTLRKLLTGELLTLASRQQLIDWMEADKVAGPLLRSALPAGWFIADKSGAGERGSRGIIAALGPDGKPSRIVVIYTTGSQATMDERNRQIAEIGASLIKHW
VIM-2 inh conf – confirmation of P. aeruginosa VIM-2 metallo-beta-lactamase inhibitors | shares compounds with VIM-2 inhibitor | purified VIM-2, nitrocefin hydrolysis, epi-absorbance | 96% of 1,300 active | inhibition, % at 5.6 µM;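 active means inhibition of the VIM-2 beta-lactamase enzyme above about 11% from the earlier first-round screen, limit read from the data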;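 further: 0% = VIM-2 with DMSO and 100% = buffer wells without enzyme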
VIM-2 inh confirm – VIM-2 inhibition, confirmation assay; purified VIM-2 enzyme, nitrocefin absorbance; AID 1860; 73% of 200 active; shares compounds with IMP-1 inh-1; inhibition, % at 5.6 µM; in the data active means inhibition above about 8%;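 further: 0% = enzyme with vehicle and 100% = no enzyme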
TEM-1 counter-2 – blocks E. coli TEM-1 beta-lactamase, VIM-2 IMP-1 counter-screen; inhibition, % at 5.6 µM; nitrocefin absorbance inhibition; AID 2184; 50% of 200 active; shares compounds with IMP-1 inh-1; in the data active means inhibition above about 0.66%
IMP-1 inh conf – confirmation of P. aeruginosa IMP-1 metallo-beta-lactamase inhibitors; inhibition, % at 5.6 µM; shares compounds with IMP-1 inh-1; 60% of 200 active; purified IMP-1 enzyme, absorbance substrate hydrolysis; in the data active means inhibition above about 4.9%;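 further: 0% = enzyme with vehicle and 100% = vehicle without enzyme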
PfM18AAP inh-2 – PfM18AAP inhibition, confirmation. shares compounds with PfM18AAP inh-1. 28% of 2,400 active. AID 2170. recombinant PfM18AAP, H-Glu-NHMec fluorogenic cleavage. inhibition, % at 7.35 µM;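 active means mean inhibition over replicate wells above the hit cutoff set for the earlier primary screen, cut at about 29% in these data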;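 further: 0% = median of test compound wells and 100% = 2 mM ZnCl2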
CTSL1 counter-2 – Cathepsin L (human) inhibition, confirmation; inhibition, % at 5.96 µM; shares compounds with PfM18AAP inh-1; 2,400 tested, under 10 active; purified cathepsin L1, Z-Leu-Arg-MCA fluorescence;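 active means average inhibition across replicates above the hit cutoff set in the earlier primary screen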;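 further: 0% = median of test compound wells and 100% = Z-Phe-Ala-diazomethylketone 1 µM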
Target sequence (P07711 whole entry, looked up): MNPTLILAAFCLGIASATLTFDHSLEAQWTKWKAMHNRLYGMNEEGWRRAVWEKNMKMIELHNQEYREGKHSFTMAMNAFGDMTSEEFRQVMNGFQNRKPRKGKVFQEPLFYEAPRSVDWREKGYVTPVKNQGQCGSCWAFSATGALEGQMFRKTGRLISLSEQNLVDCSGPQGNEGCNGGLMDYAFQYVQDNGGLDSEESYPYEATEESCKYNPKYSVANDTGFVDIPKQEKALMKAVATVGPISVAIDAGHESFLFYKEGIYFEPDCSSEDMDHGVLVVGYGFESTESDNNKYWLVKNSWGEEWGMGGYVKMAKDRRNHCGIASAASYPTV
Active calls of the source: *; nt = no result shown.

SMILES | IMP-1 inh-1 | PfM18AAP inh-1 | VIM-2 inhibitor | CTSL1 counter-1 | others
COP(=O)(C#Cc1ccccc1)C(O)c1ccc(Br)cc1 (configuration not stated) | -5 | -6 | -2 | -2
C/C(=N\N1CCCCCC1)c1c(O)n(C)c(=O)n(C)c1=O | -1 | -3 | -3 | 0
O=[N+]([O-])c1ccc(N2CCCC2)cc1N/N=C1\CN2CCC1CC2 | -4 | 9 | 13* | 3 | IMP-1 inh-2=-3;VIM-2 FRET inh=32*;TEM-1 counter-1=-9;VIM-2 inh conf=25*
CN1CCc2cc3c(c4c2C1Cc1ccccc1-4)OCO3 (configuration not stated) | 3 | 50* | 19* | 4 | IMP-1 inh-2=-3;VIM-2 FRET inh=-7;TEM-1 counter-1=-5;VIM-2 inh conf=11*;PfM18AAP inh-2=5;CTSL1 counter-2=46*
C=CCn1c(O)c(C(CC)=Nc2ccc(N(C)C)cc2)c(=O)[nH]c1=O | -2 | 52* | -2 | -2 | PfM18AAP inh-2=-28;CTSL1 counter-2=0
O=C(c1ccccc1)N1CCC2(CC1)OCCO2 | -2 | 5 | -2 | -1
Cc1cc(OCC(=O)NC(Cc2ccc(Cl)cc2)C(=O)O)c2c3c(c(=O)oc2c1)CCCC3 (configuration not stated) | -1 | -15 | 33* | 3 | IMP-1 inh-2=-1;VIM-2 FRET inh=47*;TEM-1 counter-1=0.6*;VIM-2 inh conf=37*
CCOc1c(P(=S)(N(C)C)N(C)C)c(C)nn1-c1ccccc1 | -3 | 0 | -2 | -6
O=c1ccc2cc(O[C@@H]3O[C@@H](CO)[C@H](O)[C@@H](O)[C@@H]3O)c(O)cc2o1 | 1 | 32* | 2 | -3 | PfM18AAP inh-2=-10;CTSL1 counter-2=7
O=C(Cn1ncn2c(cc3cc(F)ccc32)c1=O)N1CCC2(CC1)OCCO2 | -3 | 6 | -2 | -3
Nc1ccc2ccc3cccc[n+]3c2c1 | 26* | 5 | 25* | 3 | VIM-2 inh confirm=35*;TEM-1 counter-2=40*;IMP-1 inh conf=24*
O=c1[nH]c(=O)n(Cc2ccccc2)c(O)c1/C=C1\C=Nc2ccccc21 | -2 | 9 | 0 | 2
C=CCn1c(O)c(C=NCCCn2ccnc2)c(=O)[nH]c1=O | 0 | -9 | 23* | 0 | IMP-1 inh-2=-4;VIM-2 FRET inh=0;TEM-1 counter-1=-5;VIM-2 inh conf=37*
N#Cc1c(/N=C/c2ccc(O)cc2O)sc2c1C1CCN2CC1 | -5 | 40* | -5 | -1 | PfM18AAP inh-2=12;CTSL1 counter-2=7
O=c1c2ccccc2nc(/C=C/c2ccccc2)n1-c1ccc(O)cc1 | -2 | 4 | -5 | -7
COc1ccc(OCC(=O)N2CCCC(N3CCN(c4ccccc4C)CC3)C2)cc1 (configuration not stated) | -2 | 2 | -1 | 0
CCN(CC)c1ccc(N=Cc2c(O)n(-c3ccc(Cl)cc3)c(=O)[nH]c2=O)cc1 | -2 | 3 | -1 | -4
O=c1cc(C(F)(F)F)c2cc3c4c(c2o1)CCCN4CCC3 | 7.8* | -4 | 8.5* | 2 | VIM-2 inh confirm=35*;TEM-1 counter-2=52*;IMP-1 inh conf=26*
O=[N+]([O-])c1ccc(N2CCCCCC2)c2nonc12 | 15* | 6 | 13* | 9 | VIM-2 inh confirm=19*;TEM-1 counter-2=22*;IMP-1 inh conf=16*
CN1CCN(c2ccc(N)cc2)CC1 | -9 | -5 | 37* | 0 | IMP-1 inh-2=-8;VIM-2 FRET inh=-1;TEM-1 counter-1=-6;VIM-2 inh conf=59*
Cc1cc2c(C(F)(F)F)cc(=O)oc2c2c1NCCC2 | -5 | 3 | -4 | -3
CCN(CC)C(=O)COc1cc(C)cc2oc(=O)c3c(c12)CCCC3 | -3 | -6 | 2 | nt
Cc1cc(OCC(=O)NCc2ccncc2)c2c3c(c(=O)oc2c1)CCC3 | -2 | 0 | 72* | 0 | IMP-1 inh-2=-3;VIM-2 FRET inh=2;TEM-1 counter-1=-11;VIM-2 inh conf=78*
CCN1CCC(NCC2CCCCC2)CC1 | -3 | 8 | -1 | 2
CCN1CCN(Cc2cc3c(cc2[N+](=O)[O-])OCO3)CC1 | 0 | 48* | 1 | -3 | PfM18AAP inh-2=5;CTSL1 counter-2=-2
SMILES | IMP-1 inh-1 | PfM18AAP inh-1 | VIM-2 inhibitor | CTSL1 counter-1 | others
Nc1c(C(=O)NCCN2CCOCC2)c2nc3ccccc3nc2n1Cc1ccco1 | -2 | 5 | 15* | 1 | IMP-1 inh-2=-3;VIM-2 FRET inh=-19;TEM-1 counter-1=-5;VIM-2 inh conf=29*
O=C(/C=C/c1ccc(F)cc1)NC(=S)N1C[C@H]2C[C@H](C1)c1cccc(=O)n1C2 | -3 | 3 | -1 | 3
CCN1CCN(c2ccc(N)cc2)CC1 | -8 | 5 | 38* | -1 | IMP-1 inh-2=-9;VIM-2 FRET inh=-3;TEM-1 counter-1=-6;VIM-2 inh conf=27*
Clc1ccc(OCC#CCN2CCCC2)cc1 | 0 | -3 | -1 | 2
COc1ccc(-n2c(O)c(/C=C3\C=Nc4ccc(Br)cc43)c(=O)[nH]c2=O)cc1 | -3 | 27 | -3 | 5
O=C(NC1(C(F)(F)F)Oc2ccccc2O1)N1CCC2(CC1)OCCO2 | -2 | 71* | -4 | -3 | PfM18AAP inh-2=68*;CTSL1 counter-2=-9
O=c1[nH]c(=O)n(-c2ccc(F)cc2)c(O)c1/C=C1\C=Nc2ccccc21 | 2 | 32* | 2 | 0 | PfM18AAP inh-2=29*;CTSL1 counter-2=-5
O=[N+]([O-])c1ccc(N2CCNCC2)cc1NC1CC1 | 0 | -7 | 1 | 3
CCC1=CCN(CCc2c(C)[nH]c3ccccc23)CC1 | nt | nt | nt | -3
CCOC(=O)c1cncn1[C@H](C)c1ccccc1 | 0 | 0 | -4 | 0
NS(=O)(=O)c1ccc(N=Nc2c(O)[nH]c(=S)[nH]c2=O)cc1 | -3 | 32* | -1 | 11 | PfM18AAP inh-2=11;CTSL1 counter-2=14

Assay outcomes deposited in PubChem BioAssay by The Scripps Research Institute Molecular Screening Center.
